Assay outcomes (PubChem BioAssay)
Tb hexokinase: blocks Trypanosoma brucei hexokinase 1 activity; AID 1430; 0.11% of 220,000 active; inhibition, % at 10 µM; recombinant TbHK1, G6PDH-coupled NADH A340;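 active = inhibition of 50% or more in the single-dose primary screen; inactive = inhibition below 50%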
p47phox inh: blocks human p47phox regulatory protein of NADPH oxidases. inhibition, % at 24.7 µM. AID 1274. 0.53% of 220,000 active. p47phox/p22phox peptide binding, fluorescence polarization, 2 h;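 active = inhibition above about 30%, limit read from the data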;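 note: 0% = p47phox with labelled peptide and 100% = labelled peptide alone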
Target sequence (P14598 whole entry, looked up): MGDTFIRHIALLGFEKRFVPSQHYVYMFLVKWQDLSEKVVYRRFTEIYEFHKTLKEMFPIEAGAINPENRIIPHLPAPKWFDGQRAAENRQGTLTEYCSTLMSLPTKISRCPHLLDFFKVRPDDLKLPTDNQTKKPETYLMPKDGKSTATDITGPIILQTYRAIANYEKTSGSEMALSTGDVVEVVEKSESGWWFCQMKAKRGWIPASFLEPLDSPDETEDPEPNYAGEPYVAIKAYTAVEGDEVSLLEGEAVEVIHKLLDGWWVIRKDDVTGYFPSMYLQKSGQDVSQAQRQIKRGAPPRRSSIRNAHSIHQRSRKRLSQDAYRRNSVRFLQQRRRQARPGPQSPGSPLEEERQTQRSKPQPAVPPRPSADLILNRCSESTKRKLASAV
MDM2 E3 inh: blocks human Mdm2 ubiquitin ligase activity; Q00987; cell-based MDM2 ubiquitination luciferase reporter, 2 h; 0 = plate control, 100 = twice control, blank-subtracted; signal enhancement, % at 5 µM; 0.11% of 210,000 active;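 active = signal enhancement of 30% or more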;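 note: luminescence tracks abundance of the self-degrading MDM2-luciferase fusion protein; higher signal means inhibition of MDM2 E3 ligase activity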
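System: stable MDM2–luciferase fusion reporter cells / Input: 2000 cells seeded into each well / Schedule: 4 h settle plus 2 h compound, 37 °C / Compound: single-point 5 µM / Buffer or medium: cells held in DMEM / Benchmarks: control and blank well means / Evaluation: percent signal gain over controls, blank-subtracted / Measured by: luciferase luminescence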
Rad51 HR inh: blocks human Rad51 in homologous recombination; Q06609; hRad51 DNA strand exchange, fluorescence dequenching; inhibition, % at 10 µM; 0.085% of 200,000 active; AID 1385;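 active = inhibition above 40% at the single screening dose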;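 note: 0% = DMSO control wells and 100% = blanks with heterologous ssDNA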
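Material: human Rad51–ssDNA filaments; Probe or stimulus: labelled 47-mer dsDNA for strand exchange; Doses: single 10 µM dose; Incubation: 37 °C 15-min filament assembly, 30-min compound preincubation, 15-min exchange; Technique: FRET fluorescence dequenching, excitation 485 nm, emission 520 nm; Measure: Fluorescence-based percent inhibition, control- and blank-normalised; Benchmarks: plate control and blank wells.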
Starred values were filed as active, the others as inactive; i = inactive; nt = not tested or not shown. The list is not random: actives were taken first. Their share in the collection is about 0.75%.

SMILES | Tb hexokinase | p47phox inh | MDM2 E3 inh | Rad51 HR inh
CCCn1c(C)cc(C(=O)COc2ccc(-c3nnco3)cc2)c1C | -1 | -4 | -6 | -3
CCN(CC)c1ccc(NC(=O)Cn2c(C(C)NC(=O)c3ccccc3)nc3ccccc32)cc1 (stereo not drawn) | -2 | 39* | -13 | -1
N#Cc1ccccc1Cn1c(=O)n(Cc2ccc(C(=O)NCc3ccco3)cc2)c(=O)c2ccccc21 | 3 | 30* | -3 | -5
CN(C)c1ncc(C2=C(Cl)C(=O)C(N3CCCC3)=C(Cl)C2=O)s1 | -10 | 1 | nt | -9
Cc1ccc2cc(C#N)c(SCc3nnc(-c4ccccc4[N+](=O)[O-])o3)nc2c1 | -2 | -10 | -20 | 3
CCOC(=O)c1c(C)nc2sc3c(=O)n(-c4ccc(C(C)=O)cc4)cnc3c2c1-c1ccc(Cl)cc1 | -19 | -13 | -5 | -1
CCC(=O)Nc1ccc(/C(C)=N\NS(=O)(=O)c2ccc(C)cc2)cc1 | -5 | 170* | -13 | 10
CCc1ccc2c(c1)C1(NN=C(c3ccc(C)cc3)S1)C(=O)N2 (stereo not drawn) | 3 | -7 | 4 | -2
Nc1cc(C(=O)O)ccc1Nc1ccc(F)c(F)c1 | 7 | 30* | -11 | -8
CC(C)CC(NC(=O)c1ccc(Cl)cc1)C(=O)OCc1cc([N+](=O)[O-])cc2c1OCOC2 (stereo not drawn) | -6 | 7 | -12 | -7
CSc1ncc(CNc2cc([N+](=O)[O-])ccc2C)c(N)n1 | nt | nt | nt | -6
COc1ccc(N=Cc2c(O)n(-c3ccc(OC)cc3)c(=O)c3ccccc23)cc1 | -4 | 33* | 22 | 2
CN1CCN(C(=O)c2ccc(S(=O)(=O)c3ccc(Br)cc3)cc2)CC1 | 1 | -2 | -18 | 55*
O=C(N/N=C/c1nn(-c2ccccc2)cc1-c1ccc(Cl)cc1)c1ccncc1 | -26 | -13 | 5 | 5
CCCNC(=O)N1C2=NC(C(=O)OC)=C(C(=O)OC)[C@@H]3N(Cc4ccccc4)c4ccccc4[C@]23C[C@H]1CO | nt | nt | nt | -1
CCOCCCNC(=O)CN1C(=O)/C(=C\c2ccc(C)cc2)Sc2ccccc21 | 4 | -4 | -11 | 6
N#C/C(=C\C1=C(N2CCOCC2)C(=C\c2ccc(Cl)cc2)/CC1)C(=O)Nc1ccccc1F | -6 | -254 | -1 | -20
CN(C)c1oc(-c2ccccc2Cl)nc1C#N | -16 | -11 | 32* | nt
Cc1onc(-c2c(Cl)cccc2Cl)c1C(=O)Nn1cnnc1 | 8 | -5 | -6 | 44*
CCCn1cnc2c(=S)nc(N)[nH]c21 | -71 | -16 | -13 | -17
COc1ccc(C(=O)c2sc3nc(-c4ccccc4)ccc3c2N)cc1OC | -16 | 30* | -7 | -77
Cc1ccc(CNC(C)(C)CO)cc1 | 5 | -1 | 4 | 16
CCCCC(=O)Nc1ccc(C(N)=O)cc1 | -4 | -7 | 8 | -6
O=C1c2ccccc2-c2nnc(-c3ccc(F)cc3)cc21 | -8 | 46* | -48 | 8
Cc1cc(C(F)(F)F)nn1Cc1n[nH]c(=S)n1-c1ccc(Cl)cc1 | -5 | 31* | -11 | nt
SMILES | Tb hexokinase | p47phox inh | MDM2 E3 inh | Rad51 HR inh
COc1cccc(C(=O)C2CCCN(Cc3cccc(-n4nc(C)cc4C)c3)C2)c1 (stereo not drawn) | -3 | -4 | -6 | 6
Cn1cc(/C=C(\C#N)C(=O)Nc2cccc([N+](=O)[O-])c2)c2ccccc21 | 6 | 37* | -88 | -13
CCOC(=O)c1cnc2ccccc2c1Nc1cccc(C(=O)O)c1 | -19 | 9 | -1 | 0
Cc1ccc2c(c1)COc1c3ccc(C(=O)NC(C)C)cc3nn1-2 | -20 | 3 | 5 | -1
COc1ccc(C(=O)Nc2c(C(C)(C)C)nn(C)c2C(C)(C)C)cc1 | 10 | -9 | -7 | 11
O=C(COC(=O)c1ccccc1)NCC1CCCO1 (stereo not drawn) | 8 | 8 | -8 | -5
COc1ccc(C(=O)C(OC(=O)c2ccc(C)c(NC(C)=O)c2)c2ccccc2)cc1 (stereo not drawn) | -8 | -3 | 22 | 5
COC(=O)CSC1=C(C#N)C(=O)NC(c2ccccc2)S1 (stereo not drawn) | -51 | -7 | 40* | -2
O=C(Nc1ccc2oc(=O)ccc2c1)c1cc2ccccc2o1 | -4 | 32* | -21 | -4
C=CCN(c1ccccc1)S(=O)(=O)c1cccc(C(=O)OCC(=O)NCCOC)c1 | -4 | -11 | nt | -49
COCc1cc(C)nc(N/N=C/c2ccc(-c3ccc(Cl)cc3[N+](=O)[O-])o2)c1C#N | -23 | 40* | 0 | -1
Cc1c(C(=O)C(=O)N2c3ccccc3CC2C)c2ccccc2n1C (stereo not drawn) | -13 | 41* | -15 | 1
CCOC(=O)c1ccc2[nH]c3c(c2c1)CCCC3O (stereo not drawn) | -5 | 48* | 13 | 32
Cn1c(=O)cc2c3c(c(N4CCCCC4)ccc31)C(=O)c1ccccc1-2 | -11 | 34* | -4 | nt
COc1ccccc1NC(=O)COc1ccc(/C=N/NC(=O)CSCc2ccc(Cl)cc2)cc1 | 8 | 15 | -3 | nt
COC(=O)c1c(N2C(=O)[C@H]3[C@@H](C2=O)[C@]2(C(=O)Nc4c(C)cccc42)N2CCC[C@@H]32)sc(C)c1C | -12 | -8 | -7 | -4
O=C1CSC(=S)N1/N=C/c1cccnc1 | -36 | -11 | -5 | 4
COc1nc(Nc2nc3ccccc3c(=O)[nH]2)nc2ccc(C)cc12 | -27 | 31* | nt | 7
Cc1ccc2nc3sc(-c4nnc(-c5ccccc5[N+](=O)[O-])o4)c(N)c3cc2c1 | 9 | 44* | -16 | nt
COC(=O)c1nc(NC2=NCCCCC2)n[nH]1 | -10 | -4 | -14 | 5
CCOC(=O)c1c(NC(=O)COC(=O)c2ccccn2)sc2c1CCC2 | 22 | -20 | -2 | nt
C=CCOc1ccc2cccc(/C=N/NC(=O)c3cc4cc([N+](=O)[O-])ccc4s3)c2c1 | -4 | 41* | -9 | -5
CCN1CCN(Cc2ccc(NC(=O)c3ccc(C)c(NC(=O)c4cc(-c5ccc(Br)cc5)n[nH]4)c3)cc2C(F)(F)F)CC1 | 1 | 63* | 16 | 6
CN(C)c1ccc(/C=C/C=C2/SC(=S)N(c3ccccc3)C2=O)cc1 | -16 | 107* | -16 | -55
C=CCOc1nc2c(c(=O)n(Cc3ccc(Cl)c(Cl)c3)c(=O)n2C)n1C | 4 | nt | nt | 1
Cc1ccc(-c2ccc(=O)n(CC(=O)NCCN(C)C)n2)cc1 | -3 | -4 | -13 | 1
CCOC(=O)/C(=C\c1cccc(O)c1)c1nc2sc(C)c(C)c2c(=O)[nH]1 | 25 | 2 | 5 | 1
Cc1[nH]c2ccc(F)cc2c1CCN(Cc1cccnc1)C(=S)Nc1cccc(F)c1 | 10 | -4 | -18 | -8
O=C(O)C1CCCN1c1ncccn1 (stereo not drawn) | -1 | 78* | -13 | -1
CC(C)Cc1cc(C(=O)N2CCCC(CCC(=O)N(C)CCc3ccccn3)C2)no1 (stereo not drawn) | -3 | 0 | 6 | 11
